In ChEMBL document CHEMBL1135476, “Synthesis and structure-activity relationship study of potent trypanocidal thio semicarbazone inhibitors of the trypanosomal cysteine protease cruzain” (J Med Chem, 2002):

Experiments:
Cruzipain = Cruzipain (Trypanosoma cruzi, UniProt P25779); assay: Inhibitory activity against Trypanosoma cruzi cathepsin L-like protease (cruzain) was determined using purified recombinant protein
Summary of the method: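 Purified recombinant cruzain (1 nM) preincubated 5 min at room temperature with inhibitor (20-50000 nM; seven concentrations) in 100 mM sodium acetate, 5 mM DTT, pH 5.50. DMSO 0.7% in assay. IC50 read graphically from linear portion of inhibition vs log[I], at least two points in linear range.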

Trypanosoma cruzi [1] = assay: Trypanocidal activity in infected host cells; format: functional
Summary of the method: (§1)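 Irradiated (5000 rad) J774 macrophages were plated 24 h before infection with ~10^6 T. cruzi Y-strain trypomastigotes per well; the trypomastigotes came from BESM cell culture supernatants. Parasites were removed at 2 h, then compound was given at 10 μM (stocks 10 mM in DMSO) in RPMI-1640 with FCS at 37 °C, 5% CO2, refreshed every 48 h. DMSO blank served as control. Cultures were followed by phase microscopy for up to […], scoring intracellular cycle duration and host-cell survival and toxicity.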

Trypanosoma cruzi [2] = assay: Tested for the trypanocidal property against infected host cells (Trypanosoma cruzi) using a cell culture assay.; format: functional; summary of the method: as §1
Trypanosoma cruzi [3] = assay: Tested for the trypanocidal property against infected host cells (Trypanosoma cruzi) using a cell culture assay; format: functional; summary of the method: as §1

Sequence of Cruzipain (P25779 whole entry): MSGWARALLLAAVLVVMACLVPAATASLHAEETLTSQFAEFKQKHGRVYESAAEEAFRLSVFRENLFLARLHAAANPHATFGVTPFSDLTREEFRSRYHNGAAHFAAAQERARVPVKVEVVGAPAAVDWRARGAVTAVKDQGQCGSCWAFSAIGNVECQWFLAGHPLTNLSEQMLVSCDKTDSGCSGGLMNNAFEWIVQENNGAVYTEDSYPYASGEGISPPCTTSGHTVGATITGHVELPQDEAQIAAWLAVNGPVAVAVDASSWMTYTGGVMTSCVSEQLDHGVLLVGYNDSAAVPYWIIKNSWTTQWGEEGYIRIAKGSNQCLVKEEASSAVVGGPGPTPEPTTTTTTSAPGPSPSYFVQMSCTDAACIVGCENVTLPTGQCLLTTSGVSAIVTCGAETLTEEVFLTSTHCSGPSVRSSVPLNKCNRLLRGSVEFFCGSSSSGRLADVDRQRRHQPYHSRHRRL

Structure (SMILES)	IC50 (Cruzipain)	other results
C/C(=N\NC(N)=O)c1cccc(Br)c1	> 10 µM	–
CC1CN(C(=N)S)N=C1c1cccc(Cl)c1 (stereo not drawn)	0.23 µM	Cell survived (Trypanosoma cruzi [1]): >41 days
N/C(S)=N/N=C/c1cccn1S(=O)(=O)c1ccccc1	2.8 µM	–
N/C(S)=N/N=C/c1cccc(Cl)c1Cl	> 10 µM	–
CC/C(=N\N=C(/S)NCc1ccco1)c1cccc(Br)c1	> 10 µM	–
NC(=O)N/N=C/c1ccc(-c2ccc(Cl)cc2)o1	> 10 µM	–
CC1CN(C(=N)S)N=C1c1cccc(C(F)(F)F)c1 (stereo not drawn)	0.04 µM	Cell survived (Trypanosoma cruzi [1]): >41 days
C/N=C(\S)N1CCC(c2cccc(Br)c2)=N1	> 10 µM	–
CC1CN(C(=N)S)N=C1c1cccc(Br)c1 (stereo not drawn)	–	Cell survived (Trypanosoma cruzi [1]): >22 days
COc1ccc2ccccc2c1/C=N/N=C(/N)S	0.56 µM	Cell survived (Trypanosoma cruzi [2]): 5 days
CC/C(=N\N=C(\N)S)c1cccc(F)c1	> 10 µM	–
CC/C(=N\N=C(/S)Nc1ccccc1)c1cccc(Br)c1	> 10 µM	–
CC/C(=N\N=C(\N)S)c1ccc(Cl)cc1Cl	> 10 µM	–
FC(F)(F)c1ccc(NC(=S)N2CCC(c3cccc(Br)c3)=N2)cc1	> 10 µM	–
S=C(NCCN1CCOCC1)N1CCC(c2cccc(Br)c2)=N1	> 10 µM	–
CC/C(=N\N=C(/S)Nc1ccc(C(F)(F)F)cc1)c1cccc(Br)c1 (stereo in doubt; 5c)	1.6 µM	Cell survived (Trypanosoma cruzi [1]): 5 days
CC/C(=N\NC(N)=O)c1ccc(Cl)c(Cl)c1	> 10 µM	–
COc1ccc(/C=N/NC(N)=S)cc1O	> 10 µM	–
NC(=O)N/N=C/c1ccc(-c2ccc(Br)cc2)o1	> 10 µM	–
N/C(S)=N/N=C/c1cc(Cl)cc(Cl)c1	0.56 µM	–
CC/C(=N\N=C(/S)NC)c1cccc(Br)c1	> 10 µM	–
N=C(S)N/N=C/c1cccc(C(F)(F)F)c1	0.48 µM	–
CC/N=C(\S)N/N=C(\CC)c1cccc(Br)c1	> 10 µM	–
CCCCCCNC(=S)N1CCC(c2cccc(Br)c2)=N1	1.4 µM	–
CN(C)c1ccc(/C=N/N=C(/N)S)c2ccccc12	> 10 µM	–
CC/C(=N\N=C(\N)S)c1ccc(Cl)c(Cl)c1	0.02 µM	Cell survived (Trypanosoma cruzi [1]): 9 days

Structure (SMILES)	IC50 (Cruzipain)	other results
S=C(Nc1cccc(Cl)c1)N1CCC(c2cccc(Br)c2)=N1	1 µM	Cell survived (Trypanosoma cruzi [1]): 5 days
CC/C(=N\NC(N)=O)c1cccc(C(F)(F)F)c1	> 10 µM	–
CC/C(=N\N=C(/S)NC(C)C)c1cccc(Br)c1	> 10 µM	–
CC/C(=N\N=C(\N)S)c1ccc(OC)cc1	> 10 µM	–
COc1ccccc1-c1ccc(/C=N/N=C(/N)S)o1	0.28 µM	Cell survived (Trypanosoma cruzi [3]): 8 days
N/C(S)=N/N=C/c1cc(C#Cc2ccccc2)cs1	> 10 µM	–
C/C(=N\N=C(\N)S)c1cccc(Br)c1	–	Cell survived (Trypanosoma cruzi [1]): 22 days
C/C(=N\N=C(\N)S)c1cccc(C(F)(F)F)c1	0.17 µM	Cell survived (Trypanosoma cruzi [1]): 15 days
N/C(S)=N/N=C/c1ccc(Cl)c(Cl)c1	0.46 µM	–
S=C(Nc1ccccc1)N1CCC(c2cccc(Br)c2)=N1	> 10 µM	–
C/C(=N\NC(N)=O)c1cccc(C(F)(F)F)c1	> 10 µM	–
CC/C(=N\NC(N)=O)c1cccc(Br)c1	> 10 µM	–
CC/C(=N\N=C(\N)S)c1ccccc1	> 10 µM	–
CC/C(=N\N=C(/S)NCCN1CCNCC1)c1cccc(Br)c1	> 10 µM	–
FC(F)(F)c1cccc(NC(=S)N2CCC(c3cccc(Cl)c3)=N2)c1	1.7 µM	–
NC(=S)N1CCC(c2cccc(Br)c2)=N1	0.2 µM	Cell survived (Trypanosoma cruzi [1]): 5 days
CC(C)/N=C(\S)N1CCC(c2cccc(Br)c2)=N1	> 10 µM	–
C/C(=N\NC(N)=O)c1cccc(Cl)c1	> 10 µM	–
Cn1nc(C(F)(F)F)cc1-c1ccc(/C=N/N=C(/N)S)s1	7 µM	–
CC/C(=N\NC(N)=O)c1cc(C(F)(F)F)cc(C(F)(F)F)c1	> 10 µM	–
C/C(=N\N=C(\N)S)c1ccc(Br)s1	3.8 µM	–
N/C(S)=N/N=C/c1ccc(-c2cccc(Cl)c2)o1	0.14 µM	–
CC/C(=N\N=C(\N)S)c1ccc(Br)cc1	> 10 µM	–
CCC(NNC(N)=S)c1cccc(Br)c1 (stereo not drawn)	> 10 µM	–
CC/C(=N\N=C(\N)S)c1ccc2cc(OC)ccc2c1	> 10 µM	–
COc1cccc(/C(C)=N/N=C(/N)S)c1	> 10 µM	–

Structure (SMILES)	IC50 (Cruzipain)	other results
S=C(NCc1ccco1)N1CCC(c2cccc(Br)c2)=N1	> 10 µM	–
C/C(=N\N=C(\N)S)c1ccc(Cl)s1	1.9 µM	–
C/C(=N\N=C(\N)S)c1ccccc1Cl	> 10 µM	–
CC/C(=N\N=C(\N)S)c1cccc(C(F)(F)F)c1	0.05 µM	Cell survived (Trypanosoma cruzi [2]): >41 days
C/C(=N\NC(N)=O)c1ccc(Cl)c(Cl)c1	> 10 µM	–
NC(=S)N/N=C/c1ccc(-c2ccc(Br)cc2)o1	0.28 µM	–
C/C(=N\N=C(\N)S)c1ccccc1Br	3.9 µM	–
NC(=S)N1CCC(c2cccc(Cl)c2)=N1	0.27 µM	Cell survived (Trypanosoma cruzi [1]): 5 days
CC/C(=N\N=C(\N)S)c1ccc(Cl)cc1	> 10 µM	–
N=C(S)N/N=C/c1ccccc1C(F)(F)F	> 10 µM	–
NC(=S)N1CCC(c2ccc(Cl)c(Cl)c2)=N1	0.06 µM	Cell survived (Trypanosoma cruzi [1]): >41 days
N/C(S)=N/N=C/c1cccc(Br)c1	1.3 µM	Cell survived (Trypanosoma cruzi [1]): 8 days
CC/C(=N\N=C(\N)S)c1cccc(Br)c1	–	Cell survived (Trypanosoma cruzi [2]): >46 days
CC/C(=N\N=C(\N)S)c1cc(C(F)(F)F)cc(C(F)(F)F)c1	0.02 µM	Cell survived (Trypanosoma cruzi [1]): 20 days
C/C(=N\N=C(\N)S)c1ccc(Cl)c(Cl)c1	0.05 µM	Cell survived (Trypanosoma cruzi [1]): >41 days
CC/C(=N\NC(N)=O)c1cccc(Cl)c1	> 10 µM	–
CC/C(=N\N=C(\N)S)c1cccc(Cl)c1	0.22 µM	Cell survived (Trypanosoma cruzi [2]): 22 days
CC/N=C(\S)N1CCC(c2cccc(Br)c2)=N1	> 10 µM	–
N/C(S)=N/N=C/c1ccc(-c2ccc(Cl)cc2)o1	0.3 µM	Cell survived (Trypanosoma cruzi [3]): 15 days
N=C(S)N/N=C/c1cc(C(F)(F)F)cc(C(F)(F)F)c1	0.32 µM	–
C/C(=N\N=C(\N)S)c1ccc(N2CCOCC2)cc1	> 10 µM	–
CC1CN(C(=N)S)N=C1c1ccc(Cl)c(Cl)c1 (stereo not drawn)	0.07 µM	Cell survived (Trypanosoma cruzi [1]): 15 days
C/C(=N\N=C(\N)S)c1cc(C(F)(F)F)cc(C(F)(F)F)c1	0.06 µM	Cell survived (Trypanosoma cruzi [1]): 7 days
N=C(S)N1CCC(c2cccc(C(F)(F)F)c2)=N1	0.08 µM	Cell survived (Trypanosoma cruzi [1]): 5 days
CC/C(=N\N=C(/S)Nc1ccc(C(F)(F)F)cc1)c1cccc(Br)c1 (stereo in doubt)	> 10 µM	–
NC(=O)N/N=C/c1ccc(-c2cccc(Cl)c2)o1	> 10 µM	–
